Measurements published in the EternaBench riboswitch data.

Assays:
MS2 coat protein [1] = assay: apparent Kd, MS2 coat protein; higher = weaker binding; RNA-MaP array; tryptophan 2.4 mM where present
How it was run: (§1)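 Stalled E. coli RNA polymerase produced the designs on Illumina sequencing-chip clusters. SNAP-549-labelled MS2 coat protein was added from 0.7 or 1.5 nM, doubling to 3 µM, without and then with constant ligand, in 100 mM Tris-HCl pH 7.5, 80 mM KCl, 4 mM MgCl2, BSA, DTT, yeast tRNA and Tween-20. The apparent Kd is the median of filtered per-cluster fits of green signal normalised to red-channel RNA signal and control-cluster median Fmax.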

MS2 coat protein [2] = assay: apparent Kd, MS2 coat protein; higher = weaker binding; RNA-MaP array; theophylline 2 mM where present
How it was run: as §1

[3] = designed as: OFF switch for theophylline, no ligand
[4] = ligand present: theophylline, designed as: OFF switch for theophylline
[5] = designed as: ON switch for theophylline, no ligand
[6] = ligand present: theophylline, designed as: ON switch for theophylline

## CCUCAAUAGACGGCCGCCACUGAAACAUGCGGAUACAUGAGGAUCACCCAUGUGGGUGUGUUACGCAGGACCGGGUCAAGACCCG
MS2 coat protein [1]; designed as: ON switch for tryptophan, no ligand
  apparent Kd: 345 nM
MS2 coat protein [1]; ligand present: tryptophan, designed as: ON switch for tryptophan
  apparent Kd: 480 nM

## UUAUAAGUACCGGUCCUCAGAUCCUCAUGACGAGGACCGGUACGGCCGCCACUCGAAACAUGAGGAUCACCCAUGUAAUAAUACC
MS2 coat protein [1]; designed as: OFF switch for tryptophan, no ligand
  apparent Kd: 37.5 nM
MS2 coat protein [1]; ligand present: tryptophan, designed as: OFF switch for tryptophan
  apparent Kd: 29.1 nM

## ACGAACUGUAGUGAUACCAGACGUACAUGAGGAUCACCCAUGUUGUAAACAUGGUGAAUAGUCCCUUGGCAGCACAGUUAGUUCG
MS2 coat protein [2]; [3]
  apparent Kd: 182 nM
MS2 coat protein [2]; [4]
  apparent Kd: 738 nM

## CAAACAUGAGGAUCACCCAUGUAAUCAGAUACCAGUGACGAAAGUCACCCUUGGCAGCUGAGUACAUAUUGGCAGAGGUGUUUGA
MS2 coat protein [2]; [3]
  apparent Kd: 67 nM
MS2 coat protein [2]; [4]
  apparent Kd: 75 nM

## ACGUCCAGGUUAAUCGUGGACAUGGUCGAUACCAGUAUUUUAAUCUACCCUUGGCAGCGACAUGAGGAUCACCCAUGUGCGAUGA
MS2 coat protein [2]; [3]
  apparent Kd: 12.5 nM
MS2 coat protein [2]; [4]
  apparent Kd: 23.4 nM

## GGCUAGUGCAUCGAUACCAGCUACAUGAGGAUCACCCAUGUAGGAAGGGUGGUACUCGAUAGCCCUUGGCAGCGAACACCUCCGG
MS2 coat protein [2]; [3]
  apparent Kd: 16.1 nM
MS2 coat protein [2]; [4]
  apparent Kd: 31.4 nM

## AUAACAUGAGGAUCACCCAUGUUGAGUGAUACCAGACUAUGUAAUGUCCCUUGGCAGCACAAGUAAAGUUAUAAAUAAUGAUAGA
MS2 coat protein [2]; [5]
  apparent Kd: 57.2 nM
MS2 coat protein [2]; [6]
  apparent Kd: 25.1 nM

## AGUACUCGAACGGAUACCAGCCGGACAUGAGGAUCACCCAUGUCCUACCAUGGUUCGGUUGGCCCUUGGCAGCCGUUCGUGUACA
MS2 coat protein [2]; [5]
  apparent Kd: 225 nM
MS2 coat protein [2]; [6]
  apparent Kd: 20.2 nM

## UCCUUAGAUACUGAUACCAGACUACAGUAAACAUGAGGAUCACCCAUGUUUGAUCACUAAGUCCCUUGGCAGCAGGUACAUGGGA
MS2 coat protein [2]; [5]
  apparent Kd: 11.3 nM
MS2 coat protein [2]; [6]
  apparent Kd: 9.08 nM

## ACAUGAGGAUCACCCAUGUUCCUCAUUGAUACCAGUGAAUUUAGACGCCCUUGGCAGCGAGUUUAAGAAGAAGAAGUUUUUUUUU
MS2 coat protein [2]; [3]
  apparent Kd: 667 nM
MS2 coat protein [2]; [4]
  apparent Kd: 895 nM

## UUAUUUAUAAUGGAUACCAGUCGUAUGGCCCGGCAUCCUGACAUGAGGAUCACCCAUGUCGACCCUUGGCAGCUGUUAUGGGUUU
MS2 coat protein [2]; [3]
  apparent Kd: 13.5 nM
MS2 coat protein [2]; [4]
  apparent Kd: 20 nM

## AUGCACCUCGUCCAGGCAAUCUUUAGUGAUACCAGCUAACUCCUUGGCCCUUGGCAGCACAUGAGGAUCACCCAUGUGCGACAUC
MS2 coat protein [2]; [3]
  apparent Kd: 11.9 nM
MS2 coat protein [2]; [4]
  apparent Kd: 14 nM

## UCGUGAGUUUCGGAUACCAGUGUUGUCGAUACAUGAGGAUCACCCAUGUUAGAGGAUGUACACCCUUGGCAGCCGGCUGUGGCGG
MS2 coat protein [2]; [5]
  apparent Kd: 18.6 nM
MS2 coat protein [2]; [6]
  apparent Kd: 11.3 nM

## AUCGUACCUGGUGAUACCAGCAAUUGCUCGUGACAUGAGGAUCACCCAUGUGGCCAGUGAUGCCCUUGGCAGCAUGGUCGGUGCA
MS2 coat protein [2]; [5]
  apparent Kd: 164 nM
MS2 coat protein [2]; [6]
  apparent Kd: 89.3 nM

## ACAUGAAGAACAGCGGUGGGCGCGCUCGAUACCAGUACUUUGAUAUACCCUUGGCAGCGACAUGAGGAUCACCCAUGUGAGAUGA
MS2 coat protein [2]; [3]
  apparent Kd: 18.7 nM
MS2 coat protein [2]; [4]
  apparent Kd: 27.2 nM

## AUUAAUUGUCGUGAUACCAGACAUACAUGAGGAUCACCCAUGUUAAGUAACAUUUUUUAUGUCCCUUGGCAGCACUUUUUAAUUA
MS2 coat protein [2]; [5]
  apparent Kd: 19.4 nM
MS2 coat protein [2]; [6]
  apparent Kd: 11.5 nM

## UCGCUCGCCGGAAGGCGAGCGAGUUGCGAUACCAGCCCGGAAACGGGCCCUUGGCAGCGCACAUGAGGAUCACCCAUGUCAUGUU
MS2 coat protein [2]; [3]
  apparent Kd: 19.4 nM
MS2 coat protein [2]; [4]
  apparent Kd: 26.2 nM

## CGACUACAGCGUGAUACCAGUGACAGAUACCAGUCUAGACAUGAGGAUCACCCAUGUACGCGCCCUUGGCAGCACACUAGAUCGA
MS2 coat protein [2]; [5]
  apparent Kd: 89.4 nM
MS2 coat protein [2]; [6]
  apparent Kd: 49.9 nM

## UCGACAGUGAACGAUACCAGCGUCACGUGGCCGGUGGUCACAUGAGGAUCACCCAUGUAACGCCCUUGGCAGCGUGCACGUAUCC
MS2 coat protein [2]; [3]
  apparent Kd: 26.1 nM
MS2 coat protein [2]; [4]
  apparent Kd: 184 nM

## UGUAUGUGAUUUGAUACCAGAUCAGCUGGUUAUACAUGAGGAUCACCCAUGUUACUUUGGGUCCCUUGGCAGCAAAUCGCAUACU
MS2 coat protein [2]; [5]
  apparent Kd: 487 nM
MS2 coat protein [2]; [6]
  apparent Kd: 28.4 nM

## AUCGUACCUGAGGAUACCAGCAUGUGAUCAUAACAUGAGGAUCACCCAUGUAAUCAGUGAUGCCCUUGGCAGCUUAGUCGAUACA
MS2 coat protein [2]; [5]
  apparent Kd: 75.5 nM
MS2 coat protein [2]; [6]
  apparent Kd: 45.2 nM

## UGUAUGUGAUCUGAUACCAGUCCCUUGGCAGCAACAUGAGGAUCACCCAUGUAGAUACCAGACCCUUGGCAGCAGAUCGCAUACU
MS2 coat protein [2]; [5]
  apparent Kd: 9.06 nM
MS2 coat protein [2]; [6]
  apparent Kd: 8.27 nM

## GCAAUAACGAUUGAUACCAGCAUGUUAACAUGAGGAUCACCCAUGUUAAGGAUAACAUAAUGCCCUUGGCAGCAACGGAAAGCCG
MS2 coat protein [2]; [5]
  apparent Kd: 24.3 nM
MS2 coat protein [2]; [6]
  apparent Kd: 14 nM

## ACGUCCCGUUUACUCGUGGGUUAGGUCGAUACCAGUAUUCAAACUUACCCUUGGCAGCGACAUGAGGAUCACCCAUGUGCGAAGA
MS2 coat protein [2]; [3]
  apparent Kd: 17.6 nM
MS2 coat protein [2]; [4]
  apparent Kd: 99.5 nM

## ACACAUGAGGAUCACCCAUGUUCAAUAGAUACCAGUGAUACGGUGCACCCUUGGCAGCUGUUGCUGAGUGAUGGUUCCCUCGGUA
MS2 coat protein [2]; [5]
  apparent Kd: 41.3 nM
MS2 coat protein [2]; [6]
  apparent Kd: 65.4 nM

## ACUUUGUCGGGUGAUACCAGCCUCGGCACAUCUCGUGCCGAACAUGAGGAUCACCCAUGUGGCCCUUGGCAGCACAUGACAAAUC
MS2 coat protein [2]; [5]
  apparent Kd: 341 nM
MS2 coat protein [2]; [6]
  apparent Kd: 59.5 nM
